Measurements taken from ChEMBL document CHEMBL3526048, “In vitro metabolism of rivoglitazone, a novel peroxisome proliferator-activated receptor γ agonist, in rat, monkey, and human liver microsomes and freshly isolated hepatocytes” (Drug Metab Dispos, 2011).

Assays:
[1] = biological target: T1, UDP-glucuronosyltransferase 2B7 (Homo sapiens, UniProt P16662); experiment: (§1) Activity of human UGT2B7 expressed in microsomes isolated from baculovirus infected insect cell assessed as enzyme-mediated 5-(4-((6-methoxy-1H-benzo[d]imidazol-2-yl)methoxy)benzyl)thiazolidine-2,4-dione formation at 20 uM after 4 hrs by radio-HPLC/LC-MS/MS analysis in presence of NADPH-generating system and NADPH-generating system/SAM in presence of UDPGA and UDPGA/SAM; type: ADME
T1 sequence (P16662 whole entry): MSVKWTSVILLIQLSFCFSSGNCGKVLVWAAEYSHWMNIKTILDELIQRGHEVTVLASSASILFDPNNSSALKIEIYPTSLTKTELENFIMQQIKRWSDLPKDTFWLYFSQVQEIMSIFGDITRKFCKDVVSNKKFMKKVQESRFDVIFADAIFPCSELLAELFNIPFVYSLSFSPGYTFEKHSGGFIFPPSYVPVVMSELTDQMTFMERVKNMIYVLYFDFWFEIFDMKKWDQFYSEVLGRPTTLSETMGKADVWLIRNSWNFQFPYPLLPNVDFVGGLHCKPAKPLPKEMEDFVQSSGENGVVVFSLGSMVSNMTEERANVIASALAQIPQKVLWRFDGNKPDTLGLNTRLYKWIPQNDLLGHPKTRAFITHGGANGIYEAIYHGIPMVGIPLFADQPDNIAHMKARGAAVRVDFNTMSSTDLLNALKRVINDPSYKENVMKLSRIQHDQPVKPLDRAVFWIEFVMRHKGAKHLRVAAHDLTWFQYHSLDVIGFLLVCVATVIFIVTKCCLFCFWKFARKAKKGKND

[2] = Drug metabolism in cynomolgus monkey liver microsomes assessed as formation of 3-(4-((6-methoxy-1-methyl-1H-benzo[d]imidazol-2-yl)methoxy)phenyl)-2-(methylthio)propanamide at 20 uM after 2 hrs by radio-HPLC/LC-MS/MS analysis in presence of NADPH-generating system/SAM; type: ADME, Macaca fascicularis
Cytochrome P450 2C19 = Cytochrome P450 2C19 (Homo sapiens, UniProt P33261); experiment: Activity of human CYP2C19 expressed in microsomes isolated from baculovirus infected insect cell assessed as enzyme-mediated 2-((4-((2,4-dioxothiazolidin-5-yl)methyl)phenoxy)methyl)-1-methyl-1H-benzo[d]imidazol-6-yl hydrogen sulfate formation at 20 uM after 2 hrs by radio-HPLC/LC-MS/MS analysis; type: ADME
Summary of the method: (§2)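 Baculovirus/insect-cell microsomes expressing single human CYPs, 1 mg/ml protein, with 50 mM potassium phosphate (pH 7.4) or 100 mM Tris-HCl (pH 7.5). NADPH-generating system: 2 mM NADP⁺, 20 mM glucose 6-phosphate, 2 units/ml G6PDH, 10 mM MgCl₂. [¹⁴C]rivoglitazone at 20 μM, 2 h at 37°C with shaking. Control used insect-cell control supersomes. Stopped with acetonitrile; supernatant concentrated under nitrogen; metabolites analysed by radio-HPLC, LC-MS and LC-MS/MS.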

Cytochrome P450 2C8 = biological target: T2, Cytochrome P450 2C8 (Homo sapiens, UniProt P10632); experiment: as §1, with “human CYP2C8” for “human UGT2B7”, “after 2” for “after 4”, “system/SAM” for “system/SAM in presence of UDPGA and UDPGA/SAM”; type: ADME; summary of the method: as §2
T2 sequence (P10632 whole entry): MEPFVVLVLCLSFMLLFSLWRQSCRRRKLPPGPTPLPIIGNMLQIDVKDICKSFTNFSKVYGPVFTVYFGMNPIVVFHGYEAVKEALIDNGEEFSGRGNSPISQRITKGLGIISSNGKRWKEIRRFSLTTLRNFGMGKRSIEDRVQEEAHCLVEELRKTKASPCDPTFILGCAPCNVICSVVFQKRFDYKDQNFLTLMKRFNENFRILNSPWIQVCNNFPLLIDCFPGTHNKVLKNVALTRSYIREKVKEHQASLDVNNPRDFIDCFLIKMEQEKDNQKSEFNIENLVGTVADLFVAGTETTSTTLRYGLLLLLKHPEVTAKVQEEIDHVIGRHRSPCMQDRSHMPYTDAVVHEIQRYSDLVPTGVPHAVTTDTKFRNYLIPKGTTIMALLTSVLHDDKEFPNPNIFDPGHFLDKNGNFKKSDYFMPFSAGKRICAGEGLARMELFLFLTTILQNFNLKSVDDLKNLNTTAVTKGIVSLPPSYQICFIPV

Liver microsome = experiment: Drug metabolism in Sprague-Dawley rat liver microsomes assessed as formation of 2-mercapto-3-(4-((6-methoxy-1-methyl-1H-benzo[d]imidazol-2-yl)methoxy)phenyl)propanamide at 20 uM after 2 hrs by radio-HPLC/LC-MS/MS analysis in presence of NADPH-generating system and NADPH-generating system/SAM; type: ADME
Cytochrome P450 3A5 = Cytochrome P450 3A5 (Homo sapiens, UniProt P20815); experiment: Activity of human CYP3A5 expressed in microsomes isolated from baculovirus infected insect cell assessed as enzyme-mediated 5-hydroxy-5-(4-((6-methoxy-1-methyl-1H-benzo[d]imidazol-2-yl)methoxy)benzyl)thiazolidine-2,4-dione formation at 20 uM after 2 hrs by radio-HPLC/LC-MS/MS analysis in presence of NADPH-generating system and NADPH-generating system/SAM; type: ADME
Summary of the method: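 cDNA-expressed human CYP3A5 in baculovirus-insect-cell microsomes (1 mg/ml protein) was incubated with [¹⁴C]rivoglitazone (20 μM) in 50 mM potassium phosphate (pH 7.4) or 100 mM Tris-HCl (pH 7.5). NADPH-generating system: 2 mM NADP⁺, 20 mM glucose 6-phosphate, 2 units/ml G6PDH, 10 mM MgCl₂. Incubation ran 2 h at 37°C with shaking; insect-cell control supersomes served as control. Acetonitrile stop, supernatant concentrated, then radio-HPLC, LC-MS and LC-MS/MS.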

[3] = biological target: T3, UDP-glucuronosyltransferase 1A3 (Homo sapiens, UniProt P35503); experiment: Activity of human UGT1A3 expressed in microsomes isolated from baculovirus infected insect cell assessed as enzyme-mediated (2S,3S,4S,5R,6R)-6-((1-carboxy-2-(4-((6-methoxy-1-methyl-1H-benzo[d]imidazol-2-yl)methoxy)phenyl)ethylthio)carbonylamino)-3,4,5-trihydroxytetrahydro-2H-pyran-2-carboxylic acid formation at 20 uM after 4 hrs by radio-HPLC/LC-MS/MS analysis in presence of NADPH-generating system/SAM; type: ADME
T3 sequence (P35503 whole entry): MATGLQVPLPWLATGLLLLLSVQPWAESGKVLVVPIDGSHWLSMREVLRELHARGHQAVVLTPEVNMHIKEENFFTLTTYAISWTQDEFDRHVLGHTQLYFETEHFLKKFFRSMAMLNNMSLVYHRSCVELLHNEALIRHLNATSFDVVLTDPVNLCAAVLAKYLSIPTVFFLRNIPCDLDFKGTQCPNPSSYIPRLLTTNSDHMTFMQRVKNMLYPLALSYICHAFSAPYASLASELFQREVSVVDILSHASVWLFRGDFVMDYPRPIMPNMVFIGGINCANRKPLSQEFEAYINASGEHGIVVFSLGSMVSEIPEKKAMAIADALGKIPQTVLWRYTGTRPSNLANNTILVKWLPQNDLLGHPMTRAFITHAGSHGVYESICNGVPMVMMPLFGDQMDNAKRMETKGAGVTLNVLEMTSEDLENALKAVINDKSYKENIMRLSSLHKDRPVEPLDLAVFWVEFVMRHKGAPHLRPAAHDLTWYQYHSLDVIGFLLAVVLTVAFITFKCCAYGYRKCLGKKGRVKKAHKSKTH

Cytochrome P450 2C9 = Cytochrome P450 2C9 (Homo sapiens, UniProt P11712); experiment: Activity of human CYP2C9 expressed in microsomes isolated from baculovirus infected insect cell assessed as enzyme-mediated 5-(4-((6-hydroxy-1-methyl-1H-benzo[d]imidazol-2-yl)methoxy)benzyl)thiazolidine-2,4-dione formation at 20 uM after 2 hrs by radio-HPLC/LC-MS/MS analysis in presence of NADPH-generating system and NADPH-generating system/SAM; type: ADME
Sequence of Cytochrome P450 2C9 (P11712 whole entry): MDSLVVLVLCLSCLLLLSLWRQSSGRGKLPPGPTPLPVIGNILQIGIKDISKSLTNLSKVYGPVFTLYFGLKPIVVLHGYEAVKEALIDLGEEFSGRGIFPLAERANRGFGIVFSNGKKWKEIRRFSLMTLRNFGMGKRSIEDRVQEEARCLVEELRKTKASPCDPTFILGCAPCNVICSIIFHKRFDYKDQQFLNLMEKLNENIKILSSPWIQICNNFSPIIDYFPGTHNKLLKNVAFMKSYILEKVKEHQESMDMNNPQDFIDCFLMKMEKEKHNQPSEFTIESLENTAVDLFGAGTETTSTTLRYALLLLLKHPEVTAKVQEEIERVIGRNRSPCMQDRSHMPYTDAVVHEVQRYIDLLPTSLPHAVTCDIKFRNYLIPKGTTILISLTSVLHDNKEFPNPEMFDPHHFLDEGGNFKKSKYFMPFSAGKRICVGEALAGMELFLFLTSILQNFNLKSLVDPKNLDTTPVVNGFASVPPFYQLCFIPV

Sequence of Cytochrome P450 2C19 (P33261 whole entry): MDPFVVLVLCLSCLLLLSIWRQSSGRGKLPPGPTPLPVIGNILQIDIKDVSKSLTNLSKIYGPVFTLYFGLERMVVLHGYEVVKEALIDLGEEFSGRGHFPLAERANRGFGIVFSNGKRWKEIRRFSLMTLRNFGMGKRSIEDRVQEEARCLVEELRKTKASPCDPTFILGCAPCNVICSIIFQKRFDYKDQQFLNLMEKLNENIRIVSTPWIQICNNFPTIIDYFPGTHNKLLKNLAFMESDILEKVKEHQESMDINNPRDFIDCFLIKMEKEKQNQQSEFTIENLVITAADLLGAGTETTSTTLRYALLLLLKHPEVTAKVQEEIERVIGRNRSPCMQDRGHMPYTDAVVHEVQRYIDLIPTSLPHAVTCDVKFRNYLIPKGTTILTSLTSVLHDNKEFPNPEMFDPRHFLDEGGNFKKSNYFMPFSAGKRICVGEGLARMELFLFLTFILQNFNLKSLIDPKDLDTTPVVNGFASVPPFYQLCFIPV
Sequence of Cytochrome P450 3A5 (P20815 whole entry): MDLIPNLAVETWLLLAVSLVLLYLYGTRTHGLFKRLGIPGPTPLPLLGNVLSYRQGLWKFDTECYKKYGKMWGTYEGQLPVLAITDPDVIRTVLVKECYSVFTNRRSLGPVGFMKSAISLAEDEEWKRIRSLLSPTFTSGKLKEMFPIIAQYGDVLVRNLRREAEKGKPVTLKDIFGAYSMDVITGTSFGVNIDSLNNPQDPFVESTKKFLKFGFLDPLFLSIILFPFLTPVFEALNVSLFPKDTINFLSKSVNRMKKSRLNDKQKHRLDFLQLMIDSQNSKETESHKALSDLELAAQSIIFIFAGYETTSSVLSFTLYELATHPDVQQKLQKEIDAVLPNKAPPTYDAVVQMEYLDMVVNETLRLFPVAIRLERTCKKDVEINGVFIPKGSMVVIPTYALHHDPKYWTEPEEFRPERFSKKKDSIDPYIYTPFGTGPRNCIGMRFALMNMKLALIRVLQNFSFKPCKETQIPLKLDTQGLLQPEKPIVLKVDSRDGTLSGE

COc1ccc2nc(COc3ccc(C[14CH]4SC(=O)NC4=O)cc3)n(C)c2c1.Cl (racemic)
Drug metabolism [1]: metabolite_not_detected
Drug metabolism [2]: metabolite_detected
Drug metabolism (Cytochrome P450 2C19): metabolite_not_detected
Drug metabolism (Cytochrome P450 2C8): metabolite_detected
Drug metabolism (Liver microsome): metabolite_detected
Drug metabolism (Cytochrome P450 3A5): metabolite_detected
Drug metabolism [3]: metabolite_detected
Drug metabolism (Cytochrome P450 2C9): metabolite_detected
